Test results published in ChEMBL document CHEMBL1121917, “Structure--activity relationships in a broad-spectrum anthelmintic series. Acid chloride phenylhydrazones. 1. Aryl substitutions and chloride variations” (1981).

Assays:
Canis familiaris [1] = species: Canis familiaris; test: Percent reduction in Uncinaria eggs per gram, after oral treatment of 100 mg/dog dose of compound in a single treatment; type: functional, Canis lupus familiaris, Egg
Method in brief: (§1)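 Dogs naturally infected with Toxascaris leonina were experimentally infected with mixed Ancylostoma caninum and Uncinaria stenocephala larvae. Finely ground compound was given orally in gelatin capsules. Three egg count determinations were made before and three after treatment in each experiment.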

Ovis aries [2] = test: Percent reduction in Haemonchus eggs per gram, after treatment of 100 mg/kg dose of compound perorally in sheep; Toxic; type: functional, organism-based; set-up: dose 100 mg/kg; details: Egg
Method in brief: (§2)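 Naturally parasitized lambs received compound orally, either as the aqueous suspension by stomach tube or as finely ground powder in gelatin capsules by balling gun. Activity was judged by the clinical test method, as a significant decrease in posttreatment helminth egg counts.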

Canis familiaris [3] = species: Canis familiaris; test: percent reduction in Ancylostoma eggs per gram, after oral treatment of 100 mg/dog dose of compound in a single treatment; type: functional, Canis lupus familiaris, Egg; method in brief: as §1
Canis familiaris [4] = species: Canis familiaris; test: Percent reduction in Toxascaris eggs per gram, after oral treatment of 100 mg/dog dose of compound in a single treatment; type: functional, Canis lupus familiaris, Egg; method in brief: as §1
Mus musculus [5] = species: Mus musculus; test: Percent clearance of Nematospiroides dubius from mouse after oral treatment of 7.5 mg/mouse/day; type: functional
Method in brief: (§3)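 Mice naturally carrying Syphacia obvelata were experimentally infected with Nematospiroides dubius and Hymenolepis nana, then grouped after a 2-week prepatency. Finely ground compound was suspended in aqueous 0.10% carboxymethylcellulose, 0.04% polysorbate 80 and 0.0042% polyparaben, and 0.1 mL was given orally by cannula once daily for 4 days to five mice. Necropsy followed 2 days later, scoring presence or absence of each parasite. Control clearance was subtracted from the treated clearance.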

Mus musculus [6] = species: Mus musculus; test: Percent clearance of Syphacaia obvelata from mouse after oral treatment of 7.5 mg/mouse/day; type: functional; method in brief: as §3
Mus musculus [7] = species: Mus musculus; test: Percent clearance of Syphacaia obvelata from mouse after oral treatment of 1.87 mg/mouse/day; type: functional; method in brief: as §3
Mus musculus [8] = species: Mus musculus; test: Percent clearance of Nematospiroides dubius from mouse after oral treatment of 1.87 mg/mouse/day; type: functional; method in brief: as §3
Ovis aries [9] = test: Percent reduction in Haemonchus eggs per gram, after treatment with 100 mg/kg dose of compound perorally in sheep; type: functional, Egg; details: route oral; method in brief: as §2
Ovis aries [10] = test: Percent reduction in Trichostrongylus eggs per gram, after treatment with 100 mg/kg dose of compound perorally in sheep; type: functional, Egg; details: route oral
Method in brief: (§4)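 Naturally parasitized lambs, dosed orally either with a suspension by stomach tube or with finely ground compound in gelatin capsules by balling gun. Activity was scored by the clinical test method, meaning a significant fall in helminth egg counts after treatment.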

Canis familiaris [11] = species: Canis familiaris; test: percent reduction in Toxascaris eggs per gram, after oral treatment of 50 mg/dog dose of compound in a single treatment; type: functional, Canis lupus familiaris, Egg; method in brief: as §1
Ovis aries [12] = test: Percent reduction in Ostertagia eggs per gram, after treatment with 100 mg/kg dose of compound perorally in sheep; type: functional, Egg; details: route oral
Method in brief: (§5)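 Naturally parasitized lambs were dosed orally at the stated mg/kg. Dosing was either as a suspension of finely ground compound by stomach tube, or as ground compound weighed into gelatin capsules and given by balling gun. Activity was scored by the clinical test method: the decrease in posttreatment helminth eggs per gram.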

Ovis aries [13] = test: Percent reduction in Oesophagostomum eggs per gram, after treatment with 100 mg/kg dose of compound perorally in sheep; type: functional, Egg; details: route oral; method in brief: as §5
Canis familiaris [14] = species: Canis familiaris; test: percent reduction in Uncinaria eggs per gram, after oral treatment of 50 mg/dog dose of compound in a single treatment; type: functional, Canis lupus familiaris, Egg; method in brief: as §1
Ovis aries [15] = test: Percent reduction in Strongyloides eggs per gram, after treatment with 100 mg/kg dose of compound perorally in sheep; type: functional, Egg; details: route oral; method in brief: as §4
Ovis aries [16] = test: Percent reduction in Trichuris eggs per gram, after treatment with 100 mg/kg dose of compound perorally in sheep; type: functional, Egg; details: route oral; method in brief: as §4
Mus musculus [17] = species: Mus musculus; test: Percent clearance of Syphacaia obvelata from mouse after oral treatment of 0.47 mg/mouse/day; type: functional; method in brief: as §3
Mus musculus [18] = species: Mus musculus; test: Percent clearance of Nematospiroides dubius from mouse after oral treatment of 0.47 mg/mouse/day; type: functional; method in brief: as §3
Mus musculus [19] = species: Mus musculus; test: Percent clearance of Nematospiroides dubius from mouse after oral treatment of 3.75 mg/mouse/day; type: functional; method in brief: as §3
Mus musculus [20] = species: Mus musculus; test: Percent clearance of Syphacaia obvelata from mouse after oral treatment of 3.75 mg/mouse/day; type: functional; method in brief: as §3
Canis familiaris [21] = species: Canis familiaris; test: Percent reduction in Uncinaria eggs per gram, after oral treatment of 200 mg/dog dose of compound in a single treatment; type: functional, Canis lupus familiaris, Egg; method in brief: as §1
Canis familiaris [22] = species: Canis familiaris; test: Percent reduction in Ancylostoma eggs per gram, after oral treatment of 100 mg/dog dose of compound in a single treatment; type: functional, Canis lupus familiaris, Egg
Method in brief: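 Dogs naturally infected with Toxascaris leonina were experimentally infected with mixed Ancylostoma caninum and Uncinaria stenocephala larvae. Finely ground compound was given orally in gelatin capsules. Fecal egg counts were taken three times before and three times after treatment, and activity was taken as the fall in egg counts.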

Ovis aries [23] = test: Percent reduction in Cooperia eggs per gram, after treatment with 100 mg/kg dose of compound perorally in sheep; type: functional, Egg; details: route oral; method in brief: as §2
Ovis aries [24] = test: Percent reduction in Ostertagia eggs per gram, after oral treatment of 100 mg/kg dose of compound perorally in sheep; type: functional, Egg; method in brief: as §5
Ovis aries [25] = test: Percent reduction in Strongyloides eggs per gram, after oral treatment of 100 mg/kg dose of compound perorally in sheep; type: functional, Egg; method in brief: as §4
Ovis aries [26] = test: Percent reduction in Trichuris eggs per gram, after oral treatment of 100 mg/kg dose of compound perorally in sheep; type: functional, Egg
Ovis aries [27] = test: Percent reduction in Oesophagostomum eggs per gram, after oral treatment of 100 mg/kg dose of compound perorally in sheep; type: functional, Egg; method in brief: as §5
Ovis aries [28] = test: Percent reduction in Trichostrongylus eggs per gram, after oral treatment of 100 mg/kg dose of compound perorally in sheep; type: functional, Egg; method in brief: as §4
Ovis aries [29] = test: Percent reduction in Haemonchus eggs per gram, after oral treatment of 100 mg/kg dose of compound perorally in sheep; type: functional, Egg; method in brief: as §2
Ovis aries [30] = test: Percent reduction in Nematodirus eggs per gram, after oral treatment of 100 mg/kg dose of compound perorally in sheep; type: functional, Egg; method in brief: as §5
Mus musculus [31] = species: Mus musculus; test: Percent clearance of Hymenolepis nana from mouse after oral treatment of 7.5 mg/mouse/day; type: functional; method in brief: as §3
Mus musculus [32] = species: Mus musculus; test: Percent clearance of Nematospiroides dubius from mouse after oral treatment of 0.32 mg/mouse/day; type: functional; method in brief: as §3
Mus musculus [33] = species: Mus musculus; test: Percent clearance of Syphacaia obvelata from mouse after oral treatment of 0.32 mg/mouse/day; type: functional; method in brief: as §3
Ovis aries [34] = test: Percent reduction in Haemonchus eggs per gram, after treatment of 150 mg/kg dose of compound perorally; Toxic; details: Egg

**Q.** `Cl/C(=N\Nc1ccc(Cl)c(Cl)c1)c1ccccc1` was tested. Which Reduction (Canis familiaris [1]) did it give?
**A.** 0%

**Q.** What about the Reduction (Ovis aries [2]) of the same compound?
**A.** Toxic

**Q.** And the Reduction (Canis familiaris [3])?
**A.** 0%

**Q.** And the Reduction (Canis familiaris [4])?
**A.** 0%

**Q.** What does the source list for `Cl/C(=N\Nc1c(Cl)cc(Cl)cc1Cl)c1cccc(Cl)c1`?
**A.** Parasite_Clearance (Mus musculus [5]): 50%; Parasite_Clearance (Mus musculus [6]): 100%

**Q.** With `Cl/C(=N\Nc1ccccc1)c1ccccc1Cl` as the compound, how does the Parasite_Clearance (Mus musculus [7]) read?
**A.** 20%

**Q.** What about the Parasite_Clearance (Mus musculus [8]) of the same compound?
**A.** 40%

**Q.** What does the source list for `Cl/C(=N\Nc1cc(Cl)cc(Cl)c1)c1ccccc1`?
**A.** Reduction (Ovis aries [9]): 97%; Reduction (Ovis aries [10]): 100%; Reduction (Canis familiaris [11]): 40%; Reduction (Ovis aries [12]): 100%; Reduction (Ovis aries [13]): 0%; Reduction (Canis familiaris [14]): 57%; Reduction (Ovis aries [15]): 45%; Reduction (Ovis aries [16]): 100%

**Q.** How did the Parasite_Clearance (Mus musculus [17]) turn out when `CC(C)c1ccc(/C(Cl)=N/Nc2ccccc2)cc1` was run?
**A.** 0%

**Q.** What about the Parasite_Clearance (Mus musculus [18]) of the same compound?
**A.** 0%

**Q.** What does the source list for `Cl/C(=N\Nc1c(Cl)cc(Cl)cc1Cl)c1ccc(Br)cc1`?
**A.** Parasite_Clearance (Mus musculus [19]): 0%; Parasite_Clearance (Mus musculus [20]): 40%

**Q.** With `Cl/C(=N\Nc1ccccc1)c1ccc(Cl)c(Cl)c1` as the compound, how does the Parasite_Clearance (Mus musculus [5]) read?
**A.** 100%

**Q.** `Cc1cc(/C(Cl)=N/Nc2ccccc2)ccc1[N+](=O)[O-]` was tested. Which Reduction (Canis familiaris [1]) did it give?
**A.** 0%

**Q.** And the Reduction (Canis familiaris [21])?
**A.** 55%

**Q.** What about the Parasite_Clearance (Mus musculus [19]) of the same compound?
**A.** 80%

**Q.** What about the Parasite_Clearance (Mus musculus [20]) of the same compound?
**A.** 100%

**Q.** Which results are given for `Cc1ccccc1/C(Cl)=N/Nc1c(Cl)cc(Cl)cc1Cl`?
**A.** Reduction (Canis familiaris [22]): 0%; Reduction (Ovis aries [9]): 85%; Reduction (Ovis aries [23]): 33%; Reduction (Ovis aries [10]): 14%; Reduction (Canis familiaris [1]): 20%; Reduction (Ovis aries [12]): 67%; Reduction (Ovis aries [13]): 11%; Reduction (Canis familiaris [4]): 100%; Reduction (Ovis aries [15]): 85%; Reduction (Ovis aries [16]): 0%

**Q.** Which results are given for `Cl/C(=N\Nc1cc(Cl)c(Cl)cc1Cl)c1ccccc1`?
**A.** Parasite_Clearance (Mus musculus [19]): 0%; Parasite_Clearance (Mus musculus [20]): 33%

**Q.** What does the source list for `Cl/C(=N\Nc1ccccc1)c1ccc(Cl)cc1`?
**A.** Reduction (Ovis aries [24]): 100%; Reduction (Ovis aries [25]): 100%; Reduction (Ovis aries [26]): 0%; Reduction (Ovis aries [27]): 100%; Reduction (Ovis aries [28]): 99%; Reduction (Ovis aries [29]): 100%; Reduction (Ovis aries [30]): 100%

**Q.** Which Parasite_Clearance (Mus musculus [5]) does the source give for `Cl/C(=N\Nc1c(Cl)cc(Cl)cc1Cl)c1c(Cl)cccc1Cl` here?
**A.** 0%

**Q.** What about the Parasite_Clearance (Mus musculus [31]) of the same compound?
**A.** 0%

**Q.** How did the Parasite_Clearance (Mus musculus [17]) turn out when `Cl/C(=N\Nc1ccccc1)c1ccc(Cl)cc1Cl` was run?
**A.** 0%

**Q.** And the Parasite_Clearance (Mus musculus [18])?
**A.** 0%

**Q.** How did the Parasite_Clearance (Mus musculus [32]) turn out when `Cl/C(=N\Nc1ccc(Br)cc1Br)c1ccccc1` was run?
**A.** 0%

**Q.** What about the Parasite_Clearance (Mus musculus [33]) of the same compound?
**A.** 0%

**Q.** Which results are given for `Cl/C(=N\Nc1c(Cl)cc(Cl)cc1Cl)c1ccc(Cl)c(Cl)c1`?
**A.** Parasite_Clearance (Mus musculus [5]): 0%; Parasite_Clearance (Mus musculus [31]): 0%

**Q.** What does the source list for `O=[N+]([O-])c1ccc(/C(Cl)=N/Nc2ccccc2)c(Cl)c1`?
**A.** Parasite_Clearance (Mus musculus [5]): 0%; Parasite_Clearance (Mus musculus [6]): 0%

**Q.** How did the Parasite_Clearance (Mus musculus [7]) turn out when `Cl/C(=N\Nc1ccccc1)c1cccc(Cl)c1` was run?
**A.** 100%

**Q.** And the Parasite_Clearance (Mus musculus [8])?
**A.** 100%

**Q.** What about the Reduction (Ovis aries [34]) of the same compound?
**A.** Toxic

**Q.** What does the source list for `Cl/C(=N\Nc1ccc(Cl)cc1)c1ccccc1`?
**A.** Parasite_Clearance (Mus musculus [17]): 80%; Parasite_Clearance (Mus musculus [18]): 100%

**Q.** Which Parasite_Clearance (Mus musculus [5]) does the source give for `Cc1cc(Cl)ccc1N/N=C(\Cl)c1ccccc1` here?
**A.** 0%

**Q.** What about the Parasite_Clearance (Mus musculus [6]) of the same compound?
**A.** 0%

**Q.** What does the source list for `Cc1ccccc1N/N=C(\Cl)c1ccccc1`?
**A.** Parasite_Clearance (Mus musculus [17]): 0%; Parasite_Clearance (Mus musculus [18]): 100%
